Our source for the Activity, IC50 and Percent reduction in Cdc42-GTP/total Cdc42 ratio values is ChEMBL document CHEMBL1158458, “Virtual screening approach for the identification of new Rac1 inhibitors” (J Med Chem, 2009).

Molecules are shown by their SMILES. Active and inactive are the calls of the source. The calls are words filed in the database; no cut-off is given here.

Test [1] has as its target Transforming protein RhoA (Homo sapiens) (UniProt P61586). In words: Inhibition of PDGF-BB-stimulated RhoA activity in human aortic smooth muscle cells assessed as reduction in ratio of RhoAGTP/RhoA levels at 25 uM after 4 hrs by pull-down assay. In a few lines: (§1)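 Cultured human aortic SMCs exposed to compound at 25 μM for 4 h, then stimulated with PDGF-BB (final 10 ng/mL) for 2 min. Active GTPase (Cdc42-GTP for line 2, RhoA-GTP for line 3) isolated by pull-down and expressed as the GTP-bound/total protein ratio. The Rac1 pull-down was run under the same conditions.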

The target in test [2] is Cell division control protein 42 homolog (Homo sapiens) (UniProt P60953). In words: Inhibition of Cdc42.
Chain of Cell division control protein 42 homolog (Homo sapiens) (P60953 whole entry, looked up): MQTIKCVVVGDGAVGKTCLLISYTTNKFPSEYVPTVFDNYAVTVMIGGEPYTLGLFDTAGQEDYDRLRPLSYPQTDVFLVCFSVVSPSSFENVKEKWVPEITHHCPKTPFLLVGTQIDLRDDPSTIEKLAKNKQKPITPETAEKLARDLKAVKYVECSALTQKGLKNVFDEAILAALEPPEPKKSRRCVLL
The target in test [3] is Ras-related C3 botulinum toxin substrate 1 (Homo sapiens, UniProt P63000). Briefly: Inhibition of PDGF-BB-stimulated Rac1 activity in human aortic smooth muscle cells assessed as reduction of Rac1GTP level after 4 hrs by G-LISA.
Test [4] addresses Cell division control protein 42 homolog (Homo sapiens) (UniProt P60953). In words: Inhibition of PDGF-BB-stimulated Cdc42 activity in human aortic smooth muscle cells assessed as reduction in ratio of Cdc42GTP/Cdc42 levels at 25 uM after 4 hrs by pull-down assay. The method, boiled down:
as §1

Test [5] has as its target Ras-related C3 botulinum toxin substrate 1 (Mus musculus) (UniProt P63001). In words: Inhibition of PDGF-BB-stimulated Rac1-mediated cellular events in mouse 3T3 cells assessed as induction of membrane lamillipodia at 25 uM after 48 hrs by fluorescent microscopy. Type of test: cell-based. To be noted: NIH3T3. The method, boiled down:
(§2)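 Serum-starved 3T3 cells were treated with compound at 25 μM and stimulated with PDGF-BB. Lamellipodia and membrane ruffle formation at the cell edges were then scored, together with cytoskeletal rearrangement.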

For test [6] the target is unchanged. Briefly: Inhibition of PDGF-BB-stimulated Rac1-mediated cellular events in mouse 3T3 cells assessed as induction of membrane ruffling formation at 25 uM after 48 hrs by fluorescent microscopy. In kind it is cell-based. To be noted: NIH3T3. The method, boiled down: as §2

Chain of Transforming protein RhoA (Homo sapiens) (P61586 whole entry): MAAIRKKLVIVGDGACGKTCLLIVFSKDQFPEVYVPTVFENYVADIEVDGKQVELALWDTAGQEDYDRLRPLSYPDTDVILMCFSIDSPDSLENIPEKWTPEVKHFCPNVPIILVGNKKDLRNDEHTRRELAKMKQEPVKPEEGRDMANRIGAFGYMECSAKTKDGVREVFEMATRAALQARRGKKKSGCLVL

Usually IC50 stands for the concentration that gives 50% inhibition. Turning to `COc1cc2c(C#N)c(N3CCN(c4ccccc4OC)CC3)nc(N)c2c(N)n1`, the result in test [1] was inactive. Also, in test [2], the result was Active. For the same molecule, the IC50 in test [3] came to 46.1 µM. The Percent reduction in Cdc42-GTP/total Cdc42 ratio in test [4] is below 25%.
With `COc1ccc(NC(=O)c2n[nH]c3ccccc23)cc1S(=O)(=O)N1CCCCC1`, in test [1], the result was inactive. Moreover, the outcome in test [2], in test [5] and in test [6] was Active. For the same molecule, in test [4], the Percent reduction in Cdc42-GTP/total Cdc42 ratio was below 25%.
Regarding `CC(OC(=O)c1ccc2ccccc2c1O)C(=O)Nc1ccc(N2CCOCC2)cc1` (stereo not given), the result in test [1] was inactive. In addition, the outcome in test [2] was Active. For the same molecule, in test [4], the Percent reduction in Cdc42-GTP/total Cdc42 ratio was below 25%.
In the case of `O=C(CNc1ccc(F)c([N+](=O)[O-])c1)Nc1ccc(N2CCOCC2)cc1`, the outcome in test [1] was inactive. The result in test [2] was Active. In addition, the Percent reduction in Cdc42-GTP/total Cdc42 ratio in test [4] was below 25%.
